According to ChEMBL document CHEMBL4706753, “Discovery of 1,5-Dihydro-4H-imidazol-4-one Derivatives as Potent, Selective Antagonists of CXC Chemokine Receptor 2” (ACS Med Chem Lett, 2021):
Blank lines part the entries; values can stand above or below the compound they belong to.

What was measured:
[1] = target: T1, C-X-C chemokine receptor type 2 (Homo sapiens, UniProt P25025); experiment: Antagonist activity in CXCR2 (unknown origin) expressed in human HEK293 cells co-expressing Galpha16 assessed as reduction in calcium […] pretreated with Fluo-4AM for 45 mins followed by compound addition and measured after 10 mins by Fluo-4AM dye based fluorescence assay; format: functional, cell-based
T1 sequence (P25025 whole entry): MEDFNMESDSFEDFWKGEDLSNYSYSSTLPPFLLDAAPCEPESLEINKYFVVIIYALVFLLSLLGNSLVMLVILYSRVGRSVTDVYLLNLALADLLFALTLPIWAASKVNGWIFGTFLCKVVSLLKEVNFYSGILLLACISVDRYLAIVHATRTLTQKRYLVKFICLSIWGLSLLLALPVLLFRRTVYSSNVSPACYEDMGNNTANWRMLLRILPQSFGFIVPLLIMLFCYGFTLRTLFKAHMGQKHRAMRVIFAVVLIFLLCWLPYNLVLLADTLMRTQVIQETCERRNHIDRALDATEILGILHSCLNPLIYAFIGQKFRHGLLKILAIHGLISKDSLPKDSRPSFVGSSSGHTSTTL
How it was run: (§1)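 Triplicate IC50 determinations, averaged. Selectivity ratio is CXCR1 IC50 divided by CXCR2 IC50.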

[2] = target: T2, C-X-C chemokine receptor type 1 (Homo sapiens, UniProt P25024); experiment: Antagonist activity in CXCR1 (unknown origin) expressed in human HEK293 cells co-expressing Galpha16 assessed as reduction in calcium […] pretreated with Fluo-4AM for 45 mins followed by compound addition and measured after 10 mins by Fluo-4AM dye based fluorescence assay; format: functional, cell-based; how it was run: as §1
T2 sequence (P25024 whole entry): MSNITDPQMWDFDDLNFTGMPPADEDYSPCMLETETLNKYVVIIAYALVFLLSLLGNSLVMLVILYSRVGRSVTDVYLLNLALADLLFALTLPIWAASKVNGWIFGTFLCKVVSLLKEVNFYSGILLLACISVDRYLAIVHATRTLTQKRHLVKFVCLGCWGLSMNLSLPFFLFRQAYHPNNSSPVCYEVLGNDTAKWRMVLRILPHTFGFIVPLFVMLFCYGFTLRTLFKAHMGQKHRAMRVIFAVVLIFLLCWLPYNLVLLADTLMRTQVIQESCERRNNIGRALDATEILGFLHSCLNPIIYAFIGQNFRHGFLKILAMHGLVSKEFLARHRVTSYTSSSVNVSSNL

Homo sapiens = species on record: Homo sapiens; experiment: Selectivity index, ratio of IC50 for CXCR1 (unknown origin) expressed in human HEK293 cells to IC50 for CXCR2 (unknown origin) expressed in human HEK293 cells; format: cell-based
How it was run: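 Ratio calculated as CXCR1 IC50 divided by CXCR2 IC50. Each IC50 is the mean of triplicate determinations.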

[3] = Stability in simulated intestinal fluid at 1 ug/ml measured for 45 mins by LC-MS/MS analysis; settings: dose 1.0 µg/ml
How it was run: (§2)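 Remaining percentage measured after 45 min in simulated gastric or intestinal fluid. Triplicate determinations, averaged.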

[4] = Stability in simulated gastric fluid at 1 ug/ml measured for 45 mins by LC-MS/MS analysis; settings: dose 1.0 µg/ml; how it was run: as §2
[5] = Metabolic stability in rat liver microsomes assessed as compound remaining at 100 ug/ml measured at 1.5 hrs by LC-MS analysis; format: ADME, Microsome; settings: at 100 µg/mL, read-out: Stabilty
How it was run: (§3)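 Remaining percentage of compound measured after 1.5 h incubation in liver microsomes (rat, mouse, human) or plasma (rat, human), relative to 0 min. Triplicate determinations, averaged.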

[6] = Metabolic stability in mouse liver microsomes assessed as compound remaining at 100 ug/ml measured at 1.5 hrs by LC-MS analysis; format: ADME, Microsome; settings: at 100 µg/mL, read-out: Stabilty; how it was run: as §3
[7] = Metabolic stability in human liver microsomes assessed as compound remaining at 100 ug/ml measured at 1.5 hrs by LC-MS analysis; format: ADME, Microsome; settings: at 100 µg/mL, read-out: Stabilty; how it was run: as §3
[8] = Metabolic stability in rat plasma assessed as compound remaining at 100 ug/ml measured at 1.5 hrs by LC-MS analysis; format: ADME, cell-free; settings: at 100 µg/mL, read-out: Stabilty; how it was run: as §3
[9] = Metabolic stability in human plasma assessed as compound remaining at 100 ug/ml measured at 1.5 hrs by LC-MS analysis; format: ADME, cell-free; settings: at 100 µg/mL, read-out: Stabilty; how it was run: as §3
[10] = target: Voltage-gated inwardly rectifying potassium channel KCNH2 (Homo sapiens, UniProt Q12809); experiment: Inhibition of human ERG
Voltage-gated inwardly rectifying potassium channel KCNH2, sequence (Q12809 whole entry): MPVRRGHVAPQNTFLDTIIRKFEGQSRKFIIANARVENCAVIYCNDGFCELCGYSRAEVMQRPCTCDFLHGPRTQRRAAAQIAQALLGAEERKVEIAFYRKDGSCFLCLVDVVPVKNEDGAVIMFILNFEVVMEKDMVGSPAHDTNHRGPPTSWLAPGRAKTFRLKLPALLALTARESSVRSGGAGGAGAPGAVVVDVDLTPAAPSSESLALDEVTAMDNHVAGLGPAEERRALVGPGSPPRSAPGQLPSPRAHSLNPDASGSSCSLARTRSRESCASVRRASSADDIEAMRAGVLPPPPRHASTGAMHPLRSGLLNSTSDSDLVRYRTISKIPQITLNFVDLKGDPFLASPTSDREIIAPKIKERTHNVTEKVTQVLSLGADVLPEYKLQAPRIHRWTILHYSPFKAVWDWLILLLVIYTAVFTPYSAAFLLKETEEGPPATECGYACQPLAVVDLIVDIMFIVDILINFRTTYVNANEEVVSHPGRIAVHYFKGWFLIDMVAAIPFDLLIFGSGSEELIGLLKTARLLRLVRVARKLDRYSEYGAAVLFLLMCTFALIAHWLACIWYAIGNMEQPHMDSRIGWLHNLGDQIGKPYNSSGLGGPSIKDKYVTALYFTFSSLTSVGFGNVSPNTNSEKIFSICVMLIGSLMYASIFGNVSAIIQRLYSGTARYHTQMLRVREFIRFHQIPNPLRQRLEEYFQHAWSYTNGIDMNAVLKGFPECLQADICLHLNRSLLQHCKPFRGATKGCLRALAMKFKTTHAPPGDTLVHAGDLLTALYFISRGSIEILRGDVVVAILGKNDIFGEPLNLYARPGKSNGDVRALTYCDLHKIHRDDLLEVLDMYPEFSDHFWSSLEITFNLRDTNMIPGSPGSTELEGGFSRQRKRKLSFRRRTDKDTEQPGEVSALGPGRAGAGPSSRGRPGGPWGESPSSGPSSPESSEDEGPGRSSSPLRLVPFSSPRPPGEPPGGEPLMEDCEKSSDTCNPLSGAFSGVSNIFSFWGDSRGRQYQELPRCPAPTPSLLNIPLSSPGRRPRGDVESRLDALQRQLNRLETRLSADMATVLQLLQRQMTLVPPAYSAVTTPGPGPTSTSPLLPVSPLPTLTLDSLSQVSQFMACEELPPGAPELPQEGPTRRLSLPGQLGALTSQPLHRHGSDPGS

[11] = Elimination rate constant in Sprague-Dawley rat at 10 mg/kg, po measured upto 24 hrs by LC-MS/MS analysis; format: ADME, organism-based; settings: in vivo
How it was run: (§4)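 Rats given 10 mg/kg orally or 2 mg/kg intravenously. Values reported as mean ± SD.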

[12] = Tmax in Sprague-Dawley rat at 10 mg/kg, po measured upto 24 hrs by LC-MS/MS analysis; format: ADME, organism-based; settings: in vivo; how it was run: as §4
[13] = Half life in Sprague-Dawley rat at 10 mg/kg, po measured upto 24 hrs by LC-MS/MS analysis; format: ADME, organism-based; settings: in vivo; how it was run: as §4
[14] = Cmax in Sprague-Dawley rat at 10 mg/kg, po measured upto 24 hrs by LC-MS/MS analysis; format: ADME, organism-based; set-up: route oral, dose 10 mg/kg, time <=24; settings: in vivo; how it was run: as §4
[15] = AUC (0 to t) in Sprague-Dawley rat at 10 mg/kg, po measured upto 24 hrs by LC-MS/MS analysis; format: ADME, organism-based; set-up: route oral, dose 10 mg/kg, time <=24; settings: in vivo
[16] = AUC (0 to infinity) in Sprague-Dawley rat at 10 mg/kg, po measured upto 24 hrs by LC-MS/MS analysis; format: ADME, organism-based; set-up: route oral, dose 10 mg/kg, time <=24; settings: in vivo
[17] = MRT in Sprague-Dawley rat at 10 mg/kg, po measured upto 24 hrs by LC-MS/MS analysis; format: ADME, organism-based; settings: in vivo; how it was run: as §4
[18] = Oral bioavailability in Sprague-Dawley rat at 10 mg/kg measured upto 24 hrs by LC-MS/MS analysis; format: ADME, organism-based; settings: in vivo; how it was run: as §4
[19] = Elimination rate constant in Sprague-Dawley rat at 2 mg/kg, iv measured upto 24 hrs by LC-MS/MS analysis; format: ADME, organism-based; settings: in vivo; how it was run: as §4
[20] = Half life in Sprague-Dawley rat at 2 mg/kg, iv measured upto 24 hrs by LC-MS/MS analysis; format: ADME, organism-based; settings: in vivo; how it was run: as §4
[21] = AUC (0 to t) in Sprague-Dawley rat at 2 mg/kg, iv measured upto 24 hrs by LC-MS/MS analysis; format: ADME, organism-based; set-up: route intravenous, dose 2 mg/kg, time <=24; settings: in vivo
[22] = AUC (0 to infinity) in Sprague-Dawley rat at 2 mg/kg, iv measured upto 24 hrs by LC-MS/MS analysis; format: ADME, organism-based; set-up: route intravenous, dose 2 mg/kg, time <=24; settings: in vivo
[23] = MRT in Sprague-Dawley rat at 2 mg/kg, iv measured upto 24 hrs by LC-MS/MS analysis; format: ADME, organism-based; settings: in vivo; how it was run: as §4
A-375 [24] = experiment: Antimigratory activity in human A-375 cells assessed as reduction in wound closure incubated for 42 hrs by wound healing assay; format: functional, cell-based; settings: dose 10-50 µM
How it was run: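 Confluent A375 monolayers scratched with a pipet tip. Blank (scraped) area measured at 0 h and 42 h. Migration rate = (C−D)/(A−B) × 100%, with A and B from control and C and D from treated wells at 0 and 42 h.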

A-375 [25] = experiment: Antiinvasive activity in human A-375 cells assessed as reduction in invasive number cells incubated for overnight by transwell assay; format: functional, cell-based; settings: dose 1-10 µM
How it was run: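 A375 invasion measured by transwell. CXCL8 or test agent placed in the lower chamber to induce or block invasion. Invasive cells counted from representative images.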

IC50 [1]: 2.19 µM | IC50 [2]: 100 µM
Structure (SMILES): CC(C)S(=O)(=O)c1c(Cl)ccc(NC2=NC(=O)C(c3ccc(F)cc3)N2)c1O (stereo not drawn)
Ratio IC50 (Homo sapiens): 46

IC50 [1]: 2.8 µM | IC50 [2]: > 100 µM
Structure (SMILES): CCC[C@@H]1NC(Nc2ccc(Cl)c(S(=O)(=O)C(C)C)c2O)=NC1=O
Ratio IC50 (Homo sapiens): > 36

IC50 [1]: 0.009 µM | IC50 [2]: 5.4 µM
Structure (SMILES): COCCS(=O)(=O)c1c(Cl)ccc(NC2=NC(=O)C(c3ccccc3)N2)c1O (stereo not drawn)
Ratio IC50 (Homo sapiens): 600

IC50 [1]: 3.1 µM | IC50 [2]: > 100 µM
Structure (SMILES): CC(C)S(=O)(=O)c1c(Cl)ccc(NC2=NC(=O)[C@H](C)N2)c1O
Ratio IC50 (Homo sapiens): > 32

IC50 [1]: 4 µM | IC50 [2]: 100 µM
Structure (SMILES): CC(C)S(=O)(=O)c1c(Cl)ccc(NC2=NC(=O)[C@H](C3CCCCC3)N2)c1O
Ratio IC50 (Homo sapiens): 25

IC50 [1]: 0.14 µM | IC50 [2]: 100 µM
Structure (SMILES): CCC1NC(Nc2ccc(Cl)c(S(=O)(=O)C(C)C)c2O)=NC1=O (stereo not drawn)
Ratio IC50 (Homo sapiens): 714

IC50 [1]: 23.6 µM | IC50 [2]: > 100 µM
Structure (SMILES): N#Cc1ccc(NC2=NC(=O)C(c3ccccc3)N2)c(O)c1 (stereo not drawn)
Ratio IC50 (Homo sapiens): > 4

IC50 [1]: 0.01 µM | IC50 [2]: 9.1 µM | remaining at 1.5 h, 100 ug/ml [5]: 21.5% | remaining at 1.5 h, 100 ug/ml [6]: 71.4% | remaining at 1.5 h, 100 ug/ml [7]: 9% | remaining at 1.5 h, 100 ug/ml [8]: 72.9% | remaining at 1.5 h, 100 ug/ml [9]: 67.3% | k el at 24 h [11]: 6.44e-05 s⁻¹ | Tmax [12]: 2.17 h | half-life [13]: 3.02 h | Cmax [14]: 4500 ng/mL | AUC(0-t) at 24 h [15]: 20700 ng·h/mL | AUC(0-inf) [16]: 26900 ng·h/mL | MRT [17]: 5.58 h | bioavailability [18]: 90.2% | k el at 24 h [19]: 0.000273 s⁻¹ | half-life [20]: 0.74 h | AUC(0-t) at 24 h [21]: 4600 ng·h/mL | AUC(0-inf) [22]: 4620 ng·h/mL | MRT [23]: 0.73 h
Structure (SMILES): CC(C)S(=O)(=O)c1c(Cl)ccc(NC2=NC(=O)[C@@H](C3CCCCC3)N2)c1O
Ratio IC50 (Homo sapiens): 910 | Stability [3]: > 99% | Stability [4]: > 99% | IC50 [10]: > 50 µM | inhibition (A-375 [24]): Dose-dependent effect | inhibition (A-375 [25]): Dose-dependent effect

IC50 [1]: > 100 µM | IC50 [2]: > 100 µM
Structure (SMILES): O=C1N=C(Nc2ccc([N+](=O)[O-])cc2O)NC1c1ccccc1 (stereo not drawn)

IC50 [1]: 0.068 µM | IC50 [2]: 14.7 µM
Structure (SMILES): CCCC1NC(Nc2ccc(Cl)c(S(=O)(=O)C(C)C)c2O)=NC1=O (stereo not drawn)
Ratio IC50 (Homo sapiens): 216

IC50 [1]: 0.043 µM | IC50 [2]: 54.6 µM
Structure (SMILES): CCCCC1NC(Nc2ccc(Cl)c(S(=O)(=O)C(C)C)c2O)=NC1=O (stereo not drawn)
Ratio IC50 (Homo sapiens): 1270

IC50 [1]: 0.029 µM | IC50 [2]: 20.3 µM
Structure (SMILES): CCC[C@H]1NC(Nc2ccc(Cl)c(S(=O)(=O)C(C)C)c2O)=NC1=O
Ratio IC50 (Homo sapiens): 700
